Data set [1] concerns the target T1, Insulin-like growth factor 1 receptor (Homo sapiens, UniProt P08069). Description: Inhibition of IGF1R phosphorylation in human MIAPaCa cells by ELISA. The data set is classed as cell-based. The method, boiled down:
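Cellular IGF1R phosphorylation was read out in ELISA format in MiaPaCa human pancreatic carcinoma cells, which express both IGF1R and EGFR.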
(In general: ELISA stands for enzyme-linked immunosorbent assay.)

Data set [2] addresses T2, Receptor tyrosine-protein kinase erbB-2 (Homo sapiens, UniProt P04626). Description: Inhibition of ERBb2 phosphorylation in human BT474 cells by ELISA. The data set is classed as cell-based, BT-474. The gist of the method:
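ErbB2 phosphorylation was read out in ELISA format in BT474 human breast tumour cells, which highly express ErbB2.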

The target of data set [3] is Epidermal growth factor receptor (Homo sapiens, UniProt P00533). As to the kind of experiment: Inhibition of EGFR phosphorylation in human MIAPaCa cells by ELISA. The format is cell-based.
Data set [4] concerns the target T2, Receptor tyrosine-protein kinase erbB-2. Description: Inhibition of ErbB2.
Data set [5] addresses Epidermal growth factor receptor (Homo sapiens, UniProt P04626+P00533+Q15303+P21860). As to the kind of experiment: Inhibition of EGFR L858 mutant. The format is protein assay. The gist of the method: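 Kinase inhibition was measured in a homogeneous time-resolved fluorescence assay. The EGFR enzyme construct carries the L858R activating mutation.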
The target of data set [6] is T1, Insulin-like growth factor 1 receptor. As to the kind of experiment: Inhibition of IGF1R.
Data set [7] can be described thus: Half life in iv dosed rat. The format is ADME, organism-based. The settings on record: in vivo.
The nature of data set [8]: Cmax in rat at 5 mg/kg, po. The format is ADME, organism-based. The arrangement: dose 5 mg/kg, route oral. Conditions: in vivo. The gist of the method:
(§1)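 Rat oral PK used a 5 mg/kg dose. AUC is normalized to dose (per mg/kg), and F is oral bioavailability.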

Data set [9] in a line: Oral bioavailability in C57BL/6 mouse at 10 mg/kg. Conditions: in vivo. The data set is classed as ADME, organism-based. The method, boiled down: (§2)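 Mouse oral PK used a 10 mg/kg dose. AUC is normalized to dose (per mg/kg), and F is oral bioavailability.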
Data set [10] concerns Mus musculus. As to the kind of experiment: Dose normalized AUC in po dosed C57BL/6 mouse. The format is ADME, organism-based. Conditions: in vivo. The method, boiled down:
as §2

Data set [11] relates to Mus musculus. As to the kind of experiment: Inhibition of IGF1R phosphorylation in C57BL/6 mouse at 30 mg/kg, iv by Western blotting. The format is functional. The method, boiled down: (§3)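 Female C57BL/6 mice were dosed iv with compound or vehicle; doses of 3, 10, 30 and 60 mg/kg were used. After 1 h, IGF-1 was given iv at 0.5 mg/kg, and mice were sacrificed 10 min later. Lung tissue was homogenized, and p-IGF1R and p-Akt were analyzed by Western blot. Drug levels in plasma and tissues were measured.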

A short description of data set [12]: Clearance in iv dosed C57BL/6 mouse. The format is ADME, organism-based. The settings on record: in vivo.
Data set [13] relates to Rattus norvegicus. Description: Dose normalized AUC in iv dosed rat. The format is ADME, organism-based. Conditions: in vivo. The method, boiled down: (§4)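 Intravenous PK: AUC is normalized to dose and expressed per mg/kg.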
The nature of data set [14]: Cmax in C57BL/6 mouse at 10 mg/kg, po. The format is ADME, organism-based. Conditions: in vivo. The arrangement: dose 10 mg/kg, route oral. The gist of the method:
as §2

The nature of data set [15]: Clearance in iv dosed rat. The format is ADME, organism-based. Conditions: in vivo.
Data set [16] deals with Rattus norvegicus. Description: Dose normalized AUC in po dosed rat. The data set is classed as ADME, organism-based. The settings on record: in vivo. The method, boiled down: as §1
Data set [17] can be described thus: Oral bioavailability in rat at 5 mg/kg. The data set is classed as ADME, organism-based. Conditions: in vivo. The method, boiled down: as §1
Data set [18] deals with Mus musculus. Description: Dose normalized AUC in iv dosed C57BL/6 mouse. The format is ADME, organism-based. The settings on record: in vivo. The method, boiled down: as §4
In data set [19] the test system is Mus musculus. Description: Inhibition of AKT phosphorylation in C57BL/6 mouse at 30 mg/kg, iv by Western blotting. The format is functional, organism-based. The arrangement: dose 30 mg/kg. The method, boiled down:
as §3
(In general: In western blotting, separated proteins are transferred to a membrane and probed.)

Data set [20] can be described thus: Tmax in po dosed C57BL/6 mouse. The format is ADME, organism-based. Conditions: in vivo. The method, boiled down:
as §2

Data set [21] is described as follows: Tmax in po dosed rat. The data set is classed as ADME, organism-based. Conditions: in vivo. The gist of the method:
as §1

Data set [22] in a line: Half life in iv dosed C57BL/6 mouse. The settings on record: in vivo. The data set is classed as ADME, organism-based.

Activity calls are given as the source filed them.

T1 sequence (P08069 31-736 limits assumed): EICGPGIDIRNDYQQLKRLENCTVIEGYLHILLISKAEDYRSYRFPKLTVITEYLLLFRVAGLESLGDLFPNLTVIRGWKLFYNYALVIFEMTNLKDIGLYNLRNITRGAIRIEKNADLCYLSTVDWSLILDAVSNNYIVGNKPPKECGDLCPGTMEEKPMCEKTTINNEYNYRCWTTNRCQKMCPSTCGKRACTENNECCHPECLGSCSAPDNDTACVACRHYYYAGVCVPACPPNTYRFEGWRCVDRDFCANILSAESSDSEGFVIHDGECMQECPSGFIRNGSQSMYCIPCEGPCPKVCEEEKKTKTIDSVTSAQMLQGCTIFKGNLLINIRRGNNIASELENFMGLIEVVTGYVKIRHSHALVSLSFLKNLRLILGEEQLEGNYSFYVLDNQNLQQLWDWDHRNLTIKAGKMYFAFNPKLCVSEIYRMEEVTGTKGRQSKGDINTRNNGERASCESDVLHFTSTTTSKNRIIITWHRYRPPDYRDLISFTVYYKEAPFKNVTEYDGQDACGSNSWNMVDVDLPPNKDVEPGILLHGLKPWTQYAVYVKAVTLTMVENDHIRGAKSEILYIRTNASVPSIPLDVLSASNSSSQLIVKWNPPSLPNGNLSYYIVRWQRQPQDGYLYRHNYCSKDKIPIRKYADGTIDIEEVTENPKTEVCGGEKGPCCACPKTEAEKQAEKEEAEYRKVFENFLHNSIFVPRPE
T1 sequence (P08069 741-1367 limits assumed): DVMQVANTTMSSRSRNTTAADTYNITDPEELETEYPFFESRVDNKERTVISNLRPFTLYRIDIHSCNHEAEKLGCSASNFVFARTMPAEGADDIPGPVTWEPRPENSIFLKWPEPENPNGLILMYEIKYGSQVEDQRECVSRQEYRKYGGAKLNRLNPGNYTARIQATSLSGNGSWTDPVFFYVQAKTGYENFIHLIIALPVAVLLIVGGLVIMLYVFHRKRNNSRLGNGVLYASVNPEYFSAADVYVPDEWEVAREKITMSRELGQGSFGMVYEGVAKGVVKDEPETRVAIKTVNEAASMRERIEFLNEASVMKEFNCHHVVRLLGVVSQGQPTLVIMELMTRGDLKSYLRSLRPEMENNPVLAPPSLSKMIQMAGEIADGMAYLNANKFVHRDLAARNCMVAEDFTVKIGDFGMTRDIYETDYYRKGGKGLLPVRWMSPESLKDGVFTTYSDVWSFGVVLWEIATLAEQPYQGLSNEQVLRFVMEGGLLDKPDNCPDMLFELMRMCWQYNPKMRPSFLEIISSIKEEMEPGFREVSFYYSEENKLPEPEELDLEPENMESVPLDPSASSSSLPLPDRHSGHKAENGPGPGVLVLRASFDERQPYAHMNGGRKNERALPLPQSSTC
Chain of Epidermal growth factor receptor (Homo sapiens, UniProt P00533) (P00533 whole entry): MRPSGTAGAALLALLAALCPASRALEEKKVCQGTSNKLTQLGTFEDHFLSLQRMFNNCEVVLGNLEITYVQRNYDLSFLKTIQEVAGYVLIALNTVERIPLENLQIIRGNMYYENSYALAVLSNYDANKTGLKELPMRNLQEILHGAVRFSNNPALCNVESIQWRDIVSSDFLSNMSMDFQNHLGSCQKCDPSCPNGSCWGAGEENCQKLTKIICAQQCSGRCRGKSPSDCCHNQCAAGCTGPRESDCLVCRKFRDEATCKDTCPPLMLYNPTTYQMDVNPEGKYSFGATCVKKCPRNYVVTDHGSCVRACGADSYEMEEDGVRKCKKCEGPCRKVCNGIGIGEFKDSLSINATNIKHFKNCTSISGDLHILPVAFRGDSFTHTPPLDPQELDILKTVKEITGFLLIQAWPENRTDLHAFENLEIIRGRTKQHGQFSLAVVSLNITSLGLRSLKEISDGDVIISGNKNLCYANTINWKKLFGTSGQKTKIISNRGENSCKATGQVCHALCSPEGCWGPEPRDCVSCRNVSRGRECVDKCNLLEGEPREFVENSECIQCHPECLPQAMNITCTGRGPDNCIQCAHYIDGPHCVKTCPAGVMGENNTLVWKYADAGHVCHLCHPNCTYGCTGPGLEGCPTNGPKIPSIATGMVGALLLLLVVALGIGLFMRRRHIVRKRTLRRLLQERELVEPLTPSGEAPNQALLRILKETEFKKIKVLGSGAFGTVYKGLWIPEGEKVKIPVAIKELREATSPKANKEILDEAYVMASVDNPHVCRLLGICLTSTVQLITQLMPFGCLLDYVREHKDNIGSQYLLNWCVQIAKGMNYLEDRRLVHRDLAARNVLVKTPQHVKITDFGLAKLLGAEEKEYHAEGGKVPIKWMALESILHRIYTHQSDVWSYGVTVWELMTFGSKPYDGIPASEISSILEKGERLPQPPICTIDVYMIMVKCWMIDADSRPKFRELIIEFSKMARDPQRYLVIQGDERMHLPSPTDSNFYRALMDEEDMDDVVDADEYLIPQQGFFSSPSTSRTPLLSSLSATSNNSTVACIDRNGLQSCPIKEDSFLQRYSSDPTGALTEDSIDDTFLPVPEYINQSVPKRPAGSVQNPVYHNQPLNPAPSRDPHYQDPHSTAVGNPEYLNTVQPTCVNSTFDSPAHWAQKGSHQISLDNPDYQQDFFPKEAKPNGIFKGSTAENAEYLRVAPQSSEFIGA
T2 sequence (P04626 whole entry): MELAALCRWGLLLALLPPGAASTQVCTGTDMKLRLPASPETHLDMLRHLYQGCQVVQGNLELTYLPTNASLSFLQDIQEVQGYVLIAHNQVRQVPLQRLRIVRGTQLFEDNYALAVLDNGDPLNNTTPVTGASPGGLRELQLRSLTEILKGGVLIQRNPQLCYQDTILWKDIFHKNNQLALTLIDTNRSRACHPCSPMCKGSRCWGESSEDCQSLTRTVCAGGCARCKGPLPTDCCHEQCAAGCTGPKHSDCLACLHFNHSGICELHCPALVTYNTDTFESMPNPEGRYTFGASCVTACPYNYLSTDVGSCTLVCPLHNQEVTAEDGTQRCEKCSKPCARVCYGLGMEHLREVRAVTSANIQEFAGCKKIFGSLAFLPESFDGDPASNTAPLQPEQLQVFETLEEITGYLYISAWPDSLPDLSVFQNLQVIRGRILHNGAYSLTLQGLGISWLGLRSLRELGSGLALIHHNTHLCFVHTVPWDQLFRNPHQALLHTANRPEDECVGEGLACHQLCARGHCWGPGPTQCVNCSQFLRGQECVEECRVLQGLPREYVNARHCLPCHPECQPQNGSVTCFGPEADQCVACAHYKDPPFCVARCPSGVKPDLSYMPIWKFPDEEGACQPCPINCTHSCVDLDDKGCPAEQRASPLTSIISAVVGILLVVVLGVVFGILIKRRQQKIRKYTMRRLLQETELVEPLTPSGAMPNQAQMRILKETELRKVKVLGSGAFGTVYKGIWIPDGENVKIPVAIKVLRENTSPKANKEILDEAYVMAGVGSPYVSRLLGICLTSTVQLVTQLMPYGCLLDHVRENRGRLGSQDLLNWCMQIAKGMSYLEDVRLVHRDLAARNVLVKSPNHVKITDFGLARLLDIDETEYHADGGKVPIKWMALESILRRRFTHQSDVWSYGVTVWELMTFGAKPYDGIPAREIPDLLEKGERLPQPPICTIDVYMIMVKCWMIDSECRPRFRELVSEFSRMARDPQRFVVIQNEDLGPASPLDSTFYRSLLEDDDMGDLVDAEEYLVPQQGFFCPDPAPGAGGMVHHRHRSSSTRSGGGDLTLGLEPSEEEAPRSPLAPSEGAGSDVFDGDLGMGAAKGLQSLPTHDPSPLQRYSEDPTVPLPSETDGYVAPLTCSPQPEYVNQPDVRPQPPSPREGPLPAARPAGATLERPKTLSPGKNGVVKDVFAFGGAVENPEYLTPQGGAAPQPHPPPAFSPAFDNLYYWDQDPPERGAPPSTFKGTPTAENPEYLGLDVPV

Turning to `CN1CCN([C@H]2C[C@@H](c3nc(-c4ccc5ccc(-c6ccccc6)nc5c4)c4c(N)nccn43)C2)CC1`, the figures for the IC50 in data set [1], in data set [2] and in data set [3] were 0.065 µM, over 30 µM and over 30 µM, respectively.

Turning to `Cc1cc(Nc2nc3cccc(Cl)c3o2)ccc1-c1nn([C@H]2CC[C@H](N3CCN(C)CC3)CC2)c2ncnc(N)c12`, the IC50 (in general, the concentration needed to halve the response being measured) in [4] worked out at 0.478 µM; in data set [5], 0.53 µM; in [6] it was 0.022 µM.

As for `CN1CCN([C@H]2CC[C@@H](n3nc(-c4ccc(Nc5nc6ccccc6o5)cc4)c4c(N)ncnc43)CC2)CC1`, the IC50 in data set [5] came out at 1.66 µM; in data set [6], 0.81 µM.

In the case of `CN1CCN([C@H]2CC[C@@H](n3nc(-c4ccc(Nc5nc6cc(Cl)cc(Cl)c6o5)cc4)c4c(N)ncnc43)CC2)CC1`, the IC50 in data set [5] worked out at 0.639 µM; in data set [6] it was 0.584 µM.

Consider `CN1CCC(N2CCC(n3nc(-c4ccc(Nc5nc6cccc(Cl)c6o5)cc4)c4c(N)ncnc43)CC2)CC1`, for which the IC50 in data set [4] was determined as 0.0145 µM; in data set [5], 0.099 µM; in data set [6], 0.108 µM.

As for `CC(C)N1CCC(N2CCC(n3nc(-c4ccc(Nc5nc6cccc(Cl)c6o5)cc4)c4c(N)ncnc43)CC2)CC1`, the half-maximal inhibitory concentration (IC50) in data set [4] was 0.0151 µM; in data set [5], 0.097 µM; in data set [6], 0.115 µM.

As to `CC(C)N1CCN([C@H]2CC[C@H](n3nc(-c4ccc(Nc5nc6cccc(Cl)c6o5)cc4)c4c(N)ncnc43)CC2)CC1`, the IC50 in data set [4] was determined as 0.0098 µM; in data set [5], 0.0537 µM; in data set [6], 0.0451 µM.

Turning to `CN1CCN([C@H]2CC[C@H](n3nc(-c4ccc(Nc5nc6cccc(Cl)c6o5)c(Cl)c4)c4c(N)ncnc43)CC2)CC1`, the results for the IC50 in data set [4], in [5] and in data set [6] were 0.029 µM, 0.063 µM and 0.049 µM, respectively.

`Cc1cc(-c2nn([C@H]3CC[C@H](N4CCN(C)CC4)CC3)c3ncnc(N)c23)ccc1Nc1nc2cccc(Cl)c2o1`: the IC50 in data set [5] was 0.156 µM; in [6] it was 0.196 µM.

On to `CN1CCN([C@H]2CC[C@@H](n3nc(-c4ccc(Nc5nc6cccc(C#N)c6o5)cc4)c4c(N)ncnc43)CC2)CC1`, for which the IC50 in data set [5] was 2.81 µM; in data set [6] it was 0.113 µM.

Take `CN(C)C(=O)CN1CCN([C@H]2CC[C@H](n3nc(-c4ccc(Nc5nc6cccc(Cl)c6o5)cc4)c4c(N)ncnc43)CC2)CC1`: the IC50 worked out at 0.0215 µM in [4], 1.84 µM in data set [5] and 0.126 µM in data set [6].

On to `CN1CCN([C@H]2CC[C@@H](n3nc(-c4ccc(Nc5nc6cccc(Cl)c6o5)cc4)c4c(N)ncnc43)CC2)CC1`, for which the IC50 in data set [4] turned out to be 0.2 µM; in data set [5] it was 0.393 µM; in [6], 0.077 µM.

With `Cc1cc(Br)c2oc(Nc3ccc(-c4cn([C@H]5CC[C@@H](N6CCN(C)CC6)CC5)c5ncnc(N)c45)cc3F)nc2c1`, the values for the IC50 in [4], in [5] and in data set [6] were over 62.5 µM, 1.45 µM and 0.094 µM, respectively.

Turning to `CN1CCN([C@H]2CC[C@H](n3nc(-c4ccc(Nc5nc6cccc(Cl)c6o5)c(F)c4)c4c(N)ncnc43)CC2)CC1`, the IC50 in [4] amounted to 0.016 µM; in [5], 0.037 µM; in [1], 0.087 µM; in data set [6] it was 0.0075 µM; in [2], 0.362 µM; in [3], 2.88 µM. Besides, the EC50 (usually the concentration giving half of the maximal effect) in [3] was over 1 µM.

For `CC(C)N1CCN([C@H]2CC[C@@H](n3nc(-c4ccc(Nc5nc6cccc(Cl)c6o5)cc4)c4c(N)ncnc43)CC2)CC1`, the IC50 in data set [4] was found to be 0.062 µM; in data set [5], 0.322 µM; in [6], 0.174 µM.

As to `Cc1cc(Cl)c2oc(Nc3ccc(-c4nn([C@H]5CC[C@@H](N6CCN(C)CC6)CC5)c5ncnc(N)c45)cc3)nc2c1`, the figures for the IC50 in [4], in data set [5] and in data set [6] were 5.23 µM, 1.13 µM and 0.348 µM, respectively.

Regarding `CN1CCN([C@H]2CC[C@H](n3nc(-c4ccc(Nc5nc6cccc(Cl)c6o5)cc4Cl)c4c(N)ncnc43)CC2)CC1`, the IC50 is 0.0154 µM in [4] and 0.0041 µM in [6].

Take `COCCCN1CCN([C@H]2CC[C@H](n3nc(-c4ccc(Nc5nc6cccc(Cl)c6o5)cc4)c4c(N)ncnc43)CC2)CC1`: the figures for the IC50 in [4], in data set [5] and in data set [6] were 0.0215 µM, 0.108 µM and 0.0724 µM, respectively.

On to `Nc1ncnc2c1c(-c1ccc(Nc3nc4cccc(Cl)c4o3)cc1)nn2[C@H]1CC[C@H](N2CCOCC2)CC1`, for which the IC50 was 0.334 µM in data set [4], 1.02 µM in data set [5] and 0.042 µM in [6].

Consider `CN1CCN([C@H]2CC[C@H](n3nc(-c4ccc(Nc5nc6cccc(Cl)c6o5)cc4)c4c(N)ncnc43)CC2)CC1`, for which the half-life (in general, the time needed for the level to fall by half in the phase considered) is 8.4 h in data set [7] and 2.4 h in data set [22]. Besides, the Cmax (in general, the highest concentration seen after dosing) in data set [8] came out at 160 nM; in [14], 170 nM. In addition, the bioavailability (commonly the share of a dose that reaches the circulation, judged against a reference dose that is usually intravenous) in [9] came to 20%; in data set [17], 30%. Also, the AUC (in general, concentration integrated over time) stood at 190 ng·h/mL in the data set on Mus musculus [10], 1260 ng·h/mL with Rattus norvegicus [13], 380 ng·h/mL in the data set on Rattus norvegicus [16] and 940 ng·h/mL in the data set with Mus musculus [18]. Besides, in the data set on Mus musculus [11], the inhibition in vivo (as a rule, the percentage by which the read-out fell short of the control) at 30 mg/kg is 50%. Besides, the IC50 in data set [4] is 0.0075 µM; in data set [5], 0.0315 µM; in data set [1], 0.207 µM; in data set [6], 0.0125 µM; in data set [2], 0.34 µM; in [3], 2.3 µM. Moreover, the clearance (as a rule, the rate of elimination divided by the concentration) in data set [12] was 31.8 mL/min/kg; in data set [15] it was 15.2 mL/min/kg. The inhibition entry with Mus musculus [19] was “Active”. In data set [3], this molecule showed an EC50 of over 1 µM. In addition, the Tmax – broadly, the time at which the peak concentration occurs – in [20] is 3 h; in data set [21], 8 h.

For the molecule `Cc1cc(C)c2oc(Nc3ccc(-c4nn([C@H]5CC[C@@H](N6CCN(C)CC6)CC5)c5ncnc(N)c45)cc3F)nc2c1`, the IC50 is 4.03 µM in [4], 2.27 µM in [5] and 0.16 µM in [6].

For the molecule `COCCCN1CCC(N2CCC(n3nc(-c4ccc(Nc5nc6cccc(Cl)c6o5)cc4)c4c(N)ncnc43)CC2)CC1`, the IC50 in data set [4] is 0.0138 µM; in [5] it was 0.264 µM; in data set [6] it was 0.283 µM.

On to `CN1CCN([C@H]2CC[C@@H](n3nc(-c4ccc(Nc5nc6cccc(Cl)c6o5)c(F)c4)c4c(N)ncnc43)CC2)CC1`, for which the IC50 in data set [4] came out at 1.35 µM; in data set [5], 0.852 µM; in data set [6] it was 0.072 µM.

As to `COCCCN1CCN([C@H]2CC[C@@H](n3nc(-c4ccc(Nc5nc6cccc(Cl)c6o5)cc4)c4c(N)ncnc43)CC2)CC1`, the IC50 was 0.397 µM in data set [4], 0.874 µM in data set [5] and 0.424 µM in [6].

Take `CN1CCN([C@H]2CC[C@@H](n3nc(-c4ccc(Nc5nc6cc(Cl)ccc6o5)c(F)c4)c4c(N)ncnc43)CC2)CC1`: the results for the IC50 in [5] and in [6] were 1.47 µM and 0.415 µM, respectively.

On to `COC(=O)c1cccc2nc(Nc3ccc(-c4nn([C@H]5CC[C@@H](N6CCN(C)CC6)CC5)c5ncnc(N)c45)cc3)oc12`, for which the IC50 in [5] worked out at 3.59 µM; in data set [6], 0.179 µM.
